{"source": "paper PMC9494814", "about": "(Cell, 2022)", "key": {"αIIbβ3 WT": {"biological_target": "αIIbβ3 WT (Homo sapiens, UniProt P05106+P08514)", "sequence (P08514 32-887 limits assumed)": "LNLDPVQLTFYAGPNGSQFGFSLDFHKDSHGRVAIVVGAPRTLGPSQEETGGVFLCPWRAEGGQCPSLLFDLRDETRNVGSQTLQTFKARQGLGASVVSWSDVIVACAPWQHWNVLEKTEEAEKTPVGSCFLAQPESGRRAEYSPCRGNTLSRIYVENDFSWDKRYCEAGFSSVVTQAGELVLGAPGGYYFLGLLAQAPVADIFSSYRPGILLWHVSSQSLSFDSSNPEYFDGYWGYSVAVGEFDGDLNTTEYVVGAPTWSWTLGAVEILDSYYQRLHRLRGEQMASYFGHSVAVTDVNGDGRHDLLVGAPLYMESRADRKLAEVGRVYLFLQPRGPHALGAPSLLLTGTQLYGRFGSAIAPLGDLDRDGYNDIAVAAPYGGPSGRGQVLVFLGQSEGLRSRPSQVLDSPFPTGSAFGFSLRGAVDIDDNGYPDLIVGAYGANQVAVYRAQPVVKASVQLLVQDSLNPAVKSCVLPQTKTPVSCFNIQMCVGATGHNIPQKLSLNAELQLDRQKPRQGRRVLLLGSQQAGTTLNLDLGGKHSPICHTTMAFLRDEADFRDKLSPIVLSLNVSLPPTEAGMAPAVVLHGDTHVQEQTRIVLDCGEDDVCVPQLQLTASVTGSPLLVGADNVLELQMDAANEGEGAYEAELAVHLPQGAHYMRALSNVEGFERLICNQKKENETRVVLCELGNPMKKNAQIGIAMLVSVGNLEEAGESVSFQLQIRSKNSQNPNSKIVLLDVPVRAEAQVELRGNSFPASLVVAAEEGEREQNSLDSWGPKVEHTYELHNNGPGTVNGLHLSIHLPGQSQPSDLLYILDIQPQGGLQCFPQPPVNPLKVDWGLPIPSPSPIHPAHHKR", "sequence (P08514 891-1039 partner limits assumed)": "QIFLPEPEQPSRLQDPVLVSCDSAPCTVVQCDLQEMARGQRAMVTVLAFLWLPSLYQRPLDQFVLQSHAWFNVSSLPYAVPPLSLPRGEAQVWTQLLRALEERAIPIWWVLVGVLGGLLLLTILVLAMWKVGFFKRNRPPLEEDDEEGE", "sequence (P05106 27-788)": "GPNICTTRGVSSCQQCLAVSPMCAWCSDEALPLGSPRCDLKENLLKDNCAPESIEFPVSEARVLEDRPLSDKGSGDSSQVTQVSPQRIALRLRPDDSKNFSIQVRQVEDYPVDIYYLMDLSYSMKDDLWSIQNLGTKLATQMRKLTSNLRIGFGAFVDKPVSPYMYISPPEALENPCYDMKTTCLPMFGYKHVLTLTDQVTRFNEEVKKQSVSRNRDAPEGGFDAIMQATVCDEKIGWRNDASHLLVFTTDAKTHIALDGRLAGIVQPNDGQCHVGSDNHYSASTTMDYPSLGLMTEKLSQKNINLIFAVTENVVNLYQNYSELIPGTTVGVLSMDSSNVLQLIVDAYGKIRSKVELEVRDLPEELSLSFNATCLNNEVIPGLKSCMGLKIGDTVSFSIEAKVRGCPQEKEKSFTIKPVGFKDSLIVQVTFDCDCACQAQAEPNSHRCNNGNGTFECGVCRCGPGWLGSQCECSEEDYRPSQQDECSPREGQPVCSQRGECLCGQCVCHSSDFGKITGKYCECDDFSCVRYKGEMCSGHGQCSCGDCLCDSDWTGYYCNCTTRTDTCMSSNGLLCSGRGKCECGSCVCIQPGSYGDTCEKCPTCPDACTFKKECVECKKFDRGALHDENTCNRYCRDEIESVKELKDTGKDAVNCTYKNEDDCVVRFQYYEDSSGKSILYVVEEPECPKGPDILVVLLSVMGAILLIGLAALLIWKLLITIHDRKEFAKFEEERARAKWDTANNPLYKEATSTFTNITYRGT", "assay": "MBC319.4 Fab LIBS epitope exposure on αIIbβ3 WT transfectants", "format": "cell-based", "conditions": "inhibitors at 100x Kd", "procedure,_shortened": "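Cells transiently transfected with αIIbβ3 received valproic acid (3 mM final) and glucose (0.4%) at 24 h, and were washed at 48 h in EDTA-containing then plain L-15/0.1% BSA. Cells were incubated with 20 nM Alexa647-MBC319.4 Fab plus inhibitor (Kd from FITC-echistatin competition on WT transfectants) in L15/0.1% BSA, 22°C for 2 h. Read-out was unwashed flow cytometry.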"}, "αIIbβ3_N305T": {"biological_target": "αIIbβ3_N305T (Homo sapiens, UniProt P05106+P08514, N331T)", "sequence (P08514 32-887 limits assumed)": "as the sequence (P08514 32-887 limits assumed) above", "sequence (P08514 891-1039 partner limits assumed)": "as the sequence (P08514 891-1039 partner limits assumed) above", "sequence (P05106 27-788 N331T)": "as the sequence (P05106 27-788) above, with N305T counted along it", "assay": "MBC319.4 Fab LIBS epitope exposure on αIIbβ3_N305T transfectants", "format": "cell-based", "conditions": "αIIbβ3 N305T transfectants, inhibitors at 100x Kd", "procedure,_shortened": "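αIIbβ3_N305T transfectants of α5/αV-knockout Expi293F cells, harvested 48 h post-transfection and EDTA-washed. Incubated with 20 nM Alexa647-labelled MBC319.4 Fab and test compound in L-15 with 0.1% BSA, equilibrated 2 h at 22°C. Fab binding read by flow cytometry without washing, as MFI.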"}, "[1]": {"tested_on": "αIIbβ3 WT and αIIbβ3_N305T", "format": "binding", "conditions": "Expi293F transfectants, L15 medium with 0.1% BSA", "procedure,_shortened": "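Expi293F cells with α5 and αV knocked out, transiently co-transfected with αIIb plus β3 or β3_N305T; valproic acid (3 mM) and glucose (0.4%) added at 24 h. At 48 h, cells washed with EDTA-containing L-15/0.1% BSA, then plain assay medium. 10^6 cells/ml incubated with FITC-echistatin and varying test compound, 2 h at 22°C; unwashed flow cytometry. Probe Kd from titration against 5 nM AF647-MBC319.4 Fab. Compound Kd from nonlinear least-squares fits with integrin concentration as a parameter, with error propagation.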"}, "[2]": {"tested_on": "clot retraction in human PRP", "assay": "Clot retraction in platelet-rich plasma", "format": "cell-based", "conditions": "thrombin", "procedure,_shortened": "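Citrated human PRP pre-incubated 20 min at RT with test compound or buffer (in Tyrode's buffer + 1% BSA) at several concentrations. Glass-tube clot retraction started with thrombin (7.5 U/ml stock) at 37°C and imaged every 15 min. Retraction = 1 − (clot area/whole reaction area). IC50 at 30 and 90 min from a three-parameter inhibitor-response fit. Three runs, PRP from three donors.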"}, "[3]": {"biological_target": "αIIbβ3 on washed human platelets (Homo sapiens, UniProt P05106+P08514)", "sequence (P08514 32-887 limits assumed)": "as the sequence (P08514 32-887 limits assumed) above", "sequence (P08514 891-1039 partner limits assumed)": "as the sequence (P08514 891-1039 partner limits assumed) above", "sequence (P05106 27-788)": "as the sequence (P05106 27-788) above", "assay": "Platelets LIBS exposure assay", "format": "cell-based", "procedure,_shortened": "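Blood from drug-free healthy donors was taken into acid-citrate-dextrose. PRP was spun (140xg, 12 min), given PGE1 at 50 ng/ml, pelleted, washed in citrate-dextrose buffer pH 6.5 and resuspended in Tyrode's pH 7.4 with 1% BSA and 1 mM Ca²⁺/Mg²⁺. […] Read-out was unwashed flow cytometry MFI, over three days with two donors.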"}, "[4]": {"conditions": "2012, cited from earlier work"}, "αIIbβ3": {"tested_on": "αIIbβ3", "conditions": "patients with acute coronary syndrome ref Cox et al., 2000; cited from earlier work"}, "αIIbβ3 headpiece [5]": {"biological_target": "T1, αIIbβ3 headpiece (Homo sapiens, UniProt P05106+P08514)", "T1 sequence (P08514 32-488 limits assumed)": "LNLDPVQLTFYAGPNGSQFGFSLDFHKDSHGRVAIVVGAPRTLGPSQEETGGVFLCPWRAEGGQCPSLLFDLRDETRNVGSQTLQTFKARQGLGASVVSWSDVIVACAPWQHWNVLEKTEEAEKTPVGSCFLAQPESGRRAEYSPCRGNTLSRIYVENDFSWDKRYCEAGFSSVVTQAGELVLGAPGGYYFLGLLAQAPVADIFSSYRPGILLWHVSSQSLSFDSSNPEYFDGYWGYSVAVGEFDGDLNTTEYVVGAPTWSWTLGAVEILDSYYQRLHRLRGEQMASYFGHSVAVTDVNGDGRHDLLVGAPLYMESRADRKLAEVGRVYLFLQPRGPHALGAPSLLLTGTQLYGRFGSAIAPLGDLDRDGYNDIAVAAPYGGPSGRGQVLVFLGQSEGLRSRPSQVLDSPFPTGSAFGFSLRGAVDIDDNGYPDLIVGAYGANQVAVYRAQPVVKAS", "T1 sequence (P05106 27-498 limits assumed)": "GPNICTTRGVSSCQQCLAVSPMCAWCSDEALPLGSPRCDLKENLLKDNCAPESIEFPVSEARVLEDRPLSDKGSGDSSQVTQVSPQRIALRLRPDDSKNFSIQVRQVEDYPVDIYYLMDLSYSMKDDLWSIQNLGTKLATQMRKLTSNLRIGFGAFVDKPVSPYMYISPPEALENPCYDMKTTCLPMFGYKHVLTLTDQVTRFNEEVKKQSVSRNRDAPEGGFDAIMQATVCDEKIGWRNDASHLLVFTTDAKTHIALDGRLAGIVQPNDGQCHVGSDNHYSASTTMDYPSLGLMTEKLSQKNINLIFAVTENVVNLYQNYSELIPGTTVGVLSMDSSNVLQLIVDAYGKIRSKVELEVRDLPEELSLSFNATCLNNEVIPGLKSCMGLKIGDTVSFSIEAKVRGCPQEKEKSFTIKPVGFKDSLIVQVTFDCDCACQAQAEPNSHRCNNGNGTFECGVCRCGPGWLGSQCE", "conditions": "soaked in Mg2+", "procedure,_shortened": "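Closed αIIbβ3 headpiece–10E5 Fab crystals stabilised in 15% PEG 8000, 0.2 M ammonium sulfate, 0.1 M Tris-HCl pH 8.9, with glycerol raised in 5% steps to 15%. Compound (0.1-1 mM) added in the final 20% glycerol cryo step, with 1 mM MgCl2/1 mM CaCl2 or 2 mM MnCl2/0.2 mM CaCl2. Soaked 4 h, plunge-frozen in liquid N2. Synchrotron diffraction data collected, then structure refinement.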"}, "αIIbβ3 headpiece [6]": {"biological_target": "T1, αIIbβ3 headpiece", "assay": "Size-exclusion chromatography", "format": "biochemical", "conditions": "10 μM drug", "procedure,_shortened": "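Superdex 200 column equilibrated with 10 µM test compound in HEPES-buffered saline containing either 1 mM Mg2+/1 mM Ca2+ or 2 mM Mn2+/0.2 mM Ca2+. αIIbβ3 headpiece (30 µg) pre-incubated 30 min at RT with 60 µM compound in matching buffer, then chromatographed. Hydrodynamic radius taken from elution. Two runs, or one, per compound; controls ≥3.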"}, "WT αIIbβ3": {"tested_on": "WT αIIbβ3", "assay": "Competition with FITC-echistatin binding to WT αIIbβ3 transfectant in serum", "conditions": "95% serum compared to 0.1% BSA"}, "α5β1": {"tested_on": "α5β1", "conditions": "ref Li et al., 2017; cited from earlier work"}}, "note": "Read-outs that look alike come from different tables or passages of the source."}
{"molecule": "NCC(=O)Nc1cncc(-c2nn3c(=O)cc(N4CCNCC4)nc3s2)c1", "note": "[RUC-4]", "values": [{"measurement": "LIBS (MBC319.4) epitope exposure", "setting": "αIIbβ3 WT", "result": "no effect on LIBS epitope expression"}, {"measurement": "LIBS (MBC319.4) epitope exposure", "setting": "αIIbβ3_N305T", "result": "no effect on LIBS epitope expression"}, {"measurement": "affinity for activated mutant (β3 N305T) compared with WT αIIbβ3", "setting": "[1]", "result": "indistinguishable"}, {"measurement": "inhibition of clot retraction", "setting": "[2]", "result": "effective"}, {"measurement": "LIBS epitope exposure (integrin extension) on washed platelets", "setting": "[3]; absence of thrombin", "result": "no significant effect"}, {"measurement": "LIBS epitope exposure (integrin extension) on washed platelets", "setting": "[3]; after activation with thrombin 0.5 U/ml", "result": "no effect on integrin extension"}]}
{"molecule": "CCOCc1cc(OC)c(-c2ccc(C[C@H](NC(=O)c3c(F)cccc3F)C(=O)O)cc2)c(OC)c1", "note": "[firategrast]", "values": [{"measurement": "gadolinium-enhanced lesions", "setting": "[4]; highest dose ref Miller et al.", "result": "significant decrease"}, {"measurement": "gadolinium-enhanced lesions", "setting": "[4]; lowest dose ref Miller et al.", "result": "significant increase"}, {"measurement": "gadolinium-enhanced lesions", "setting": "[4]; middle dose ref Miller et al.", "result": "lack of effect"}]}
{"molecule": "CCOC(=O)CCNC(=O)N[C@H]1CCN(c2ccc(C(=N)N)cc2)C1=O", "note": "[orbofiban]", "values": [{"measurement": "platelet activation markers in treated patients", "setting": "αIIbβ3", "result": "increased αIIbβ3 conformational change, antibody-stimulated thromboxane B2 production, and CD63 expression"}]}
{"molecule": "CCCCS(=O)(=O)N[C@@H](Cc1ccc(OCCCCC2CCNCC2)cc1)C(=O)O", "note": "[tirofiban]", "values": [{"measurement": "LIBS (MBC319.4) epitope exposure", "setting": "αIIbβ3 WT", "result": "next strongest"}, {"measurement": "inhibition of clot retraction", "setting": "[2]", "result": "effective"}, {"measurement": "effect on structure of closed αIIbβ3 headpiece in crystals", "setting": "αIIbβ3 headpiece [5]", "result": "Ser-123 displaced water 1 to coordinate directly to the MIDAS metal ion"}, {"measurement": "effect on αIIbβ3 headpiece opening in gel filtration", "setting": "αIIbβ3 headpiece [6]; 1 mM Mg2+/1 mM Ca2+", "result": "caused the headpiece to elute earlier in gel filtration"}, {"measurement": "hydrodynamic radius of αIIbβ3 headpiece", "setting": "αIIbβ3 headpiece [6]; 2 mM Mn2+/0.2 mM Ca2+", "result": "~ 5.36 nm"}, {"measurement": "LIBS epitope exposure (integrin extension) on washed platelets", "setting": "[3]; absence of thrombin", "result": "Stronger extension"}, {"measurement": "decrease of affinity in 95% serum", "setting": "WT αIIbβ3", "result": 1.8, "unit": "fold"}]}
{"molecule": "fibronectin", "values": [{"measurement": "higher affinity for the open than the closed conformation", "setting": "α5β1", "result": "6,000 fold"}]}
